The values that follow come from ChEMBL document CHEMBL3091285, “Cytotoxic compounds from invasive giant salvinia (Salvinia molesta) against human tumor cells” (Bioorg Med Chem Lett, 2013).

A value given as a limit tells only on which side of the number the result lay.

Data set [1] deals with A549. Nature of the data set: Cytotoxicity against human A549 cells assessed as growth inhibition by WST-8 assay. It counts as functional. Background: Tetrazolium assays rely on reduction of a dye to a coloured formazan, in cell work by metabolically active cells.
Data set [2] is described as follows: Cytotoxicity against human BxPC3 cells assessed as growth inhibition by WST-8 assay. The format is functional. The settings on record: BXPC-3.
The test system of data set [3] is PC-3. The experiment in a line: Cytotoxicity against human PC3 cells assessed as growth inhibition by WST-8 assay. The format is functional.
Data set [4] can be described thus: Cytotoxicity against human MRC5 cells assessed as growth inhibition by WST-8 assay. It counts as cell-based.
Data set [5] is described as follows: Cytotoxicity against human PANC1 cells assessed as growth inhibition by WST-8 assay. The format is functional. The settings on record: PANC-1.
The subject of data set [6] is HL-60. Nature of the data set: Cytotoxicity against human HL60 cells assessed as growth inhibition by WST-8 assay. It counts as functional.
In data set [7] the test system is MDA-MB-231. Nature of the data set: Cytotoxicity against human MDA-MB-231 cells assessed as growth inhibition by WST-8 assay. It counts as functional.
Data set [8] concerns BXPC-3. Nature of the data set: Antiproliferative activity against human BxPC3 cells after 12 to 48 hrs by CCK-8 assay. It counts as functional, cell-based. Summed up: (§1)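 Pancreatic cancer cells (PANC-1, BxPC-3) exposed to test compound at 0 (control), 5, 10, 20, 40, 60, 80 or 100 uM, with concentration levels differing between compounds. Proliferation followed over incubation time, with viable cell number (x1,000) plotted against hours to assess dose-dependent suppression.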

For data set [9], the system named is PANC-1. Nature of the data set: Antiproliferative activity against human PANC1 cells after 12 to 48 hrs by CCK-8 assay. It counts as functional, cell-based. Summed up: as §1

A word on the GI50: it is the concentration at which growth is held to half of that of the control.

For `CC(C)C1=C(O)C(=O)C2=C(CC[C@H]3C(C)(C)CCC[C@]23C)C1=O` [ROYLEANONE], the GI50 in data set [1] was 30.1 µM; in [2] it was 51 µM; in data set [3] it was 27.1 µM; in data set [4] it was 45.7 µM; in data set [5] it was 52.6 µM; in [6], 36.3 µM.

Consider `CC(C)c1cc2c(cc1O)[C@@]1(C)CCCC(C)(C)[C@@H]1C[C@H]2CC1=CCC(O)(C(C)C)CC1` (some centres not stated), for which the GI50 in data set [1] turned out to be 62.9 µM; in data set [2], 87.3 µM; in data set [3], 54.2 µM; in [7] it was 75 µM; in [4], 58.4 µM; in data set [5], 60.4 µM. In [6], the GI50 was 48.1 µM. Besides, the inhibition entry in [8] and in data set [9] was “Dose-dependent effect” throughout.

Consider `CC(C)C1=Cc2ccc3c(c2C(=O)C1=O)C(=O)CCC3(C)C`, for which the GI50 stood at 24.9 µM in data set [1]; 20.5 µM in [2]; 19 µM in data set [3]; 20.4 µM in data set [4]; 32.1 µM in [5]; 23.3 µM in [6].

Turning to `CC(C)c1cc2c(cc1O)[C@@]1(C)CCCC(C)(C)[C@@H]1CC2O` (some centres not stated), the GI50 in [1] came to 75.1 µM; in data set [2], 74.7 µM; in [3], 85.6 µM; in data set [4], 70.5 µM; in [5] it was 78.2 µM; in data set [6] it was 75.2 µM.

For `CC(C)c1cc2ccc3c(c2cc1O)CCCC3(C)C`, the GI50 in data set [1] is 42.2 µM; in data set [2], 36.4 µM; in data set [3], 43.6 µM; in data set [4], 55.4 µM; in [5], 37.5 µM; in [6], 50 µM.

Take `CC(C)c1ccc2c3c(ccc2c1)C(C)(C)CCC3`: the GI50 in [1], in data set [2], in data set [3], in [4], in data set [5] and in data set [6] was above 100 µM throughout.

As for `CC(C)c1cc(C=O)c([C@@]2(C)CCCC(C)(C)[C@@H]2C=O)cc1O`, the 50% growth inhibitory concentration (GI50) in [1] was 93.8 µM.

On to `COc1cc2c(cc1C(C)C)C(=O)C(O)=C1C(C)(C)CCC[C@@]12C`, for which the GI50 in data set [1] came to 21.2 µM.

Consider `CC(C)C1=C(O)C(=O)C2=C(C=C[C@H]3C(C)(C)CCC[C@]23C)C1=O`, for which the GI50 in data set [1] amounted to 48 µM; in data set [2], 41.7 µM; in data set [3], 46.3 µM; in [4] it was 40.2 µM; in data set [5], 51.3 µM; in data set [6], 30 µM.

`CC(C)c1cc2c(cc1O)[C@@]1(C)CCCC(C)(C)[C@@H]1C=C2`: the GI50 in [1] amounted to 53.8 µM; in [2], 37.5 µM; in data set [3], 58.1 µM; in data set [4], 59.2 µM; in [5], 46.7 µM; in [6], 66.5 µM.

`CC(C)c1cc2c(cc1O)[C@@]1(C)CCCC(C)(C)[C@@H]1CC2` [FERRUGINOL]: the GI50 in data set [1] is 30.7 µM; in [2], 21.1 µM; in [3], 56.5 µM; in [4], 40 µM; in data set [5], 41.1 µM; in data set [6], 27.3 µM.

In the case of `CO[C@H]1c2cc(C(C)C)c(O)c(O)c2[C@@]23CCCC(C)(C)[C@@H]2[C@@H]1OC3=O`, in [1], the GI50 was determined as 86.5 µM.

With `CC(C)c1cc2c(c(O)c1O)[C@@]1(C)CCCC(C)(C)C1=C(O)C2=O` [14-DEOXYCOLEON U], the 50% growth inhibitory concentration (GI50) is 9.1 µM in data set [1]; 37.3 µM in data set [2]; 8.39 µM in data set [3]; above 100 µM in data set [7]; 24.8 µM in [4]; 22.6 µM in [5]. Moreover, the GI50 in [6] is 13.3 µM.

With `CC(C)c1cc2c(cc1O)[C@@]1(C)CCCC(C)(C)[C@@H]1CC2=O` [SUGIOL], the concentration for 50% growth inhibition (GI50) in data set [1] is 79.8 µM; in [2], 36.1 µM; in data set [3] it was above 100 µM; in data set [4] it was above 100 µM; in data set [5] it was 87.9 µM; in data set [6], 68.6 µM.

Consider `CC(C)c1cc2c(c(O)c1O)[C@@]1(C)CCCC(C)(C)[C@@H]1CC2=O` [DEMETHYLCRYPTOJAPONOL], for which the GI50 amounted to 35 µM in data set [1]; 45 µM in [2]; 41 µM in data set [3]; 40.2 µM in data set [4]; 43.1 µM in [5]; 35.3 µM in [6].

Take `CC(C)c1cc2c(cc1O)[C@@]1(C)CCCC(C)(C)C1=C(O)C2=O`: the GI50 in [1] came out at 11.1 µM; in data set [2], 25 µM; in data set [3], 13.2 µM; in [4], 20 µM; in data set [5], 23.1 µM; in [6], 11.5 µM. The inhibition result in data set [8] and in data set [9] was “Dose-dependent effect” in each case.

Regarding `CC(C)c1cc2c(cc1O)[C@@]1(C)CCCC(C)(C)C1=CC2=O`, the GI50 was 84.5 µM in data set [1]; above 100 µM in data set [2]; above 100 µM in data set [3]; above 100 µM in [5]; 92.8 µM in data set [6].
